Reference: ChEMBL document CHEMBL3286335, “Synthesis of 2,3,6-trideoxy sugar triazole hybrids as potential new broad spectrum antimicrobial agents” (Eur J Med Chem, 2014)
Values after ≈ are worked out from the molar mass of the structure shown.

Legend:
Format in all cases: functional
[1] = system: Pseudomonas aeruginosa; test: Antimicrobial activity against Pseudomonas aeruginosa ATCC BAA-427 after 24 hrs by microbroth dilution method; conditions: ATCC BAA-427, 24 h
Method in brief: (§1)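 Broth microdilution per NCCLS guidelines. Bacteria in Mueller-Hinton broth; fungi in MOPS-buffered RPMI 1640. Test compounds at 50-0.36 µg/mL, standard drugs over 32-0.0018 µg/mL. Inoculum 1-5 × 10^3 cells/mL, 35 °C in a moist chamber. A492 read at 24 h for bacteria, 48 h for C. albicans, 72 h for A. fumigatus, C. neoformans and S. schenckii, 96 h for T. mentagrophytes. MIC taken as 90% growth inhibition relative to growth control.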

[2] = system: Trichophyton mentagrophytes; test: Antimicrobial activity against Trichophyton mentagrophytes after 96 hrs by microbroth dilution method; method in brief: as §1
[3] = system: Klebsiella pneumoniae; test: Antimicrobial activity against Klebsiella pneumoniae ATCC 27736 after 24 hrs by microbroth dilution method; conditions: ATCC 27736, 24 h; method in brief: as §1
[4] = system: Staphylococcus aureus; test: Antimicrobial activity against vancomycin-resistant Staphylococcus aureus after 24 hrs by microbroth dilution method
Method in brief: (§2)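 Microbroth dilution in Mueller Hinton broth, following NCCLS guidelines. Test compounds were run at 50-0.36 µg/mL against an initial inoculum of 1-5 × 10^3 cells/mL. Plates were incubated in a moist chamber at 35 °C, and absorbance at 492 nm was read after 24 h. MIC was taken as 90% growth inhibition relative to the growth control.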

[5] = system: Candida albicans; test: Antimicrobial activity against Candida albicans after 48 hrs by microbroth dilution method; method in brief: as §1
[6] = system: Aspergillus fumigatus; test: Antimicrobial activity against Aspergillus fumigatus after 72 hrs by microbroth dilution method; method in brief: as §1
[7] = system: Staphylococcus aureus; test: Antimicrobial activity against Staphylococcus aureus ATCC 25923 after 24 hrs by microbroth dilution method; conditions: ATCC 25923, 24 h; method in brief: as §1
[8] = system: Sporothrix schenckii; test: Antimicrobial activity against Sporothrix schenckii after 72 hrs by microbroth dilution method; method in brief: as §1
[9] = system: Escherichia coli; test: Antimicrobial activity against Escherichia coli ATCC 9637 after 24 hrs by microbroth dilution method; conditions: ATCC 9637, 24 h; method in brief: as §1
[10] = system: Cryptococcus neoformans; test: Antimicrobial activity against Cryptococcus neoformans after 72 hrs by microbroth dilution method; method in brief: as §1
[11] = system: Staphylococcus aureus; test: Antimicrobial activity against methicillin-resistant Staphylococcus aureus after 24 hrs by microbroth dilution method; method in brief: as §2

SMILES	MIC [1] [µg/mL]	MIC [2] [µg/mL]	MIC [3] [µg/mL]	MIC [4] [µg/mL]	MIC [5] [µg/mL]	MIC [6] [µg/mL]	MIC [7] [µg/mL]	MIC [8] [µg/mL]	MIC [9] [µg/mL]	MIC [10] [µg/mL]	MIC [11] [µg/mL]
CC(C)CCO[C@@H]1C=CC(=O)[C@@H](Cn2cc(CCCN3C(=O)c4ccccc4C3=O)nn2)O1	> 50	25 (≈ 55.2 µM)	> 50	25 (≈ 55.2 µM)	25 (≈ 55.2 µM)	> 50	6.25 (≈ 13.8 µM)	50 (≈ 110 µM)	> 50	50 (≈ 110 µM)	25 (≈ 55.2 µM)
CC(C)CCO[C@@H]1C=CC(=O)[C@@H](Cn2ccnn2)O1	> 50	> 50	> 50	> 50	50 (≈ 188 µM)	> 50	25 (≈ 94.2 µM)	> 50	50 (≈ 188 µM)	50 (≈ 188 µM)	> 50
CC(C)CCO[C@@H]1C=CC(=O)[C@@H](Cn2cc(CCn3cc(C4CC4)nn3)nn2)O1	> 50	> 50	> 50	> 50	50 (≈ 125 µM)	> 50	25 (≈ 62.4 µM)	> 50	> 50	50 (≈ 125 µM)	> 50
CC(C)CCO[C@@H]1C=CC(=O)[C@@H](Cn2cc(CCn3cc(-c4ccccc4)nn3)nn2)O1	> 50	50 (≈ 115 µM)	> 50	> 50	50 (≈ 115 µM)	> 50	50 (≈ 115 µM)	50 (≈ 115 µM)	> 50	50 (≈ 115 µM)	> 50
CC1(C)S[C@@H]2[C@H](NC(=O)[C@H](N)c3ccccc3)C(=O)N2[C@H]1C(=O)O [AMPICILLIN]	> 50		12.5 (≈ 35.8 µM)	0.78 (≈ 2.23 µM)			12.5 (≈ 35.8 µM)		50 (≈ 143 µM)		0.78 (≈ 2.23 µM)
O=C(O)c1cn(C2CC2)c2cc(N3CCNCC3)c(F)cc2c1=O [CIPROFLOXACIN]	0.09 (≈ 0.272 µM)		0.01 (≈ 0.0302 µM)	0.38 (≈ 1.15 µM)			0.09 (≈ 0.272 µM)				0.38 (≈ 1.15 µM)
Clc1ccccc1C(c1ccccc1)(c1ccccc1)n1ccnc1 [CLOTRIMAZOLE]		2 (≈ 5.8 µM)			0.25 (≈ 0.725 µM)	8 (≈ 23.2 µM)		4 (≈ 11.6 µM)		0.25 (≈ 0.725 µM)	
OC(Cn1cncn1)(Cn1cncn1)c1ccc(F)cc1F [FLUCONAZOLE]		16 (≈ 52.2 µM)			1 (≈ 3.27 µM)	> 32		4 (≈ 13.1 µM)		2 (≈ 6.53 µM)	
Nc1nc(=O)[nH]cc1F [FLUCYTOSINE]		> 32			0.25 (≈ 1.94 µM)	> 32		> 32		0.13 (≈ 1.01 µM)	
CN[C@@H]1[C@@H](O)[C@@H](O[C@@H]2[C@@H](O)[C@H](O[C@H]3O[C@H]([C@@H](C)NC)CC[C@H]3N)[C@@H](N)C[C@H]2N)OC[C@]1(C)O [GENTAMICIN C1]	0.39 (≈ 0.817 µM)		1.56 (≈ 3.27 µM)	1.56 (≈ 3.27 µM)			0.39 (≈ 0.817 µM)		1.56 (≈ 3.27 µM)		1.56 (≈ 3.27 µM)
COc1cccc(OC)c1C(=O)N[C@@H]1C(=O)N2[C@@H]1SC(C)(C)[C@@H]2C(=O)O [METHICILLIN]	> 50		6.25 (≈ 16.4 µM)				0.04 (≈ 0.105 µM)		50 (≈ 131 µM)		
Clc1ccc(COC(Cn2ccnc2)c2ccc(Cl)cc2Cl)c(Cl)c1 (centres undefined) [MICONAZOLE]		0.78 (≈ 1.87 µM)			25 (≈ 60.1 µM)	12.5 (≈ 30 µM)		3.12 (≈ 7.5 µM)		12.5 (≈ 30 µM)	
CN[C@H](CC(C)C)C(=O)N[C@H]1C(=O)N[C@@H](CC(N)=O)C(=O)N[C@H]2C(=O)N[C@H]3C(=O)N[C@H](C(=O)N[C@H](C(=O)O)c4cc(O)cc(O)c4-c4cc3ccc4O)[C@H](O)c3ccc(c(Cl)c3)Oc3cc2cc(c3O[C@@H]2O[C@H](CO)[C@@H](O)[C@H](O)[C@H]2O[C@H]2C[C@](C)(N)[C@H](O)[C@H](C)O2)Oc2ccc(cc2Cl)[C@H]1O [VANCOMYCIN]	> 50		12.5 (≈ 8.63 µM)				12.5 (≈ 8.63 µM)		12.5 (≈ 8.63 µM)		
